PMC12673082 (Nature Communications, 2025)
Where “and” joins values, the source holds several entries; their conditions need not be identical. Equal values may be shown once.

What was measured:
hP2X7 = molecular target: T1, hP2X7 (Homo sapiens, UniProt Q99572); test: Whole-cell patch clamp, ATP-evoked current, transfected HEK293; assay type: cell-based
T1 sequence (Q99572 1-595): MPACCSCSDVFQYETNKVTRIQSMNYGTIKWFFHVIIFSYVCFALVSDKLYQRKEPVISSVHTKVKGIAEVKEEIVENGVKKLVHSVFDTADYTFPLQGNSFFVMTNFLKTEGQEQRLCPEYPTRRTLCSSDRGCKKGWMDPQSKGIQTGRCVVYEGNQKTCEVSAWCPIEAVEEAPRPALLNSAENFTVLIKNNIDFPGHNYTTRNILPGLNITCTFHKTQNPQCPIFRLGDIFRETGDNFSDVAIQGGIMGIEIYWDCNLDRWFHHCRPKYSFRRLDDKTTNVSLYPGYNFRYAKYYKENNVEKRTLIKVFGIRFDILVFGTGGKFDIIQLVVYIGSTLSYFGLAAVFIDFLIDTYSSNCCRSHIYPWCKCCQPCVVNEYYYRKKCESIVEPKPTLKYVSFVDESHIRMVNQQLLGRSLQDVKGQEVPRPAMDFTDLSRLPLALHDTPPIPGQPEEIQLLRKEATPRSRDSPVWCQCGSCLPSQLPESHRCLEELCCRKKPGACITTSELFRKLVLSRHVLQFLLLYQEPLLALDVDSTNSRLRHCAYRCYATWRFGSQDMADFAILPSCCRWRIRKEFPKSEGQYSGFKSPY

pdP2X7 = pdP2X7 (Ailuropoda melanoleuca, UniProt G1M6C4); test: as above; assay type: cell-based, giant panda (Ailuropoda melanoleuca)
rP2X7 = molecular target: T2, rP2X7 (Rattus norvegicus, UniProt Q64663); test: as above; assay type: cell-based; conditions: HEK293, read-out: inhibition rate
T2 sequence (Q64663 1-595): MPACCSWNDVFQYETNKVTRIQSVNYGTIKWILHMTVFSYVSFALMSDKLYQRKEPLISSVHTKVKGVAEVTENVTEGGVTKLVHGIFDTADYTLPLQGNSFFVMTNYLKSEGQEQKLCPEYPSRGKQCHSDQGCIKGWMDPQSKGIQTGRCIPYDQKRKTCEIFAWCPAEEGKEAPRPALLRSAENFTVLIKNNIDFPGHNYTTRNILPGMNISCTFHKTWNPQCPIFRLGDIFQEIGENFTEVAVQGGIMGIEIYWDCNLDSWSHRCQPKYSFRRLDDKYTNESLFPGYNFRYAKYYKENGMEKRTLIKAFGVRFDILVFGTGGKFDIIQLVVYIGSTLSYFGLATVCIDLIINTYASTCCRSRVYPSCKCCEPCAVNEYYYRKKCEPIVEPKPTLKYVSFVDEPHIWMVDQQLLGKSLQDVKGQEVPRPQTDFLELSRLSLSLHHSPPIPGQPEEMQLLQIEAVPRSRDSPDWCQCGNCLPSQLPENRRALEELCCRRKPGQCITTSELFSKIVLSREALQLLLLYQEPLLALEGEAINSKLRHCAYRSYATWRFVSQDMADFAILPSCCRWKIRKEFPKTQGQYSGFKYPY

hP2X2 = hP2X2 (Homo sapiens, UniProt Q9UBL9); test: as above; assay type: cell-based; conditions: HEK293, read-out: inhibition rate
hP2X4 = hP2X4 (Homo sapiens, UniProt Q99571); test: Nystatin-perforated patch recording, ATP-evoked current, HEK293; assay type: cell-based; conditions: HEK293, read-out: inhibition rate
mP2X7 A312V = molecular target: T3, mP2X7 A312V (Mus musculus, UniProt Q9Z1M0, A312V); test: Whole-cell patch clamp, mP2X7 mutant; assay type: cell-based
T3 sequence (Q9Z1M0 1-595 A312V): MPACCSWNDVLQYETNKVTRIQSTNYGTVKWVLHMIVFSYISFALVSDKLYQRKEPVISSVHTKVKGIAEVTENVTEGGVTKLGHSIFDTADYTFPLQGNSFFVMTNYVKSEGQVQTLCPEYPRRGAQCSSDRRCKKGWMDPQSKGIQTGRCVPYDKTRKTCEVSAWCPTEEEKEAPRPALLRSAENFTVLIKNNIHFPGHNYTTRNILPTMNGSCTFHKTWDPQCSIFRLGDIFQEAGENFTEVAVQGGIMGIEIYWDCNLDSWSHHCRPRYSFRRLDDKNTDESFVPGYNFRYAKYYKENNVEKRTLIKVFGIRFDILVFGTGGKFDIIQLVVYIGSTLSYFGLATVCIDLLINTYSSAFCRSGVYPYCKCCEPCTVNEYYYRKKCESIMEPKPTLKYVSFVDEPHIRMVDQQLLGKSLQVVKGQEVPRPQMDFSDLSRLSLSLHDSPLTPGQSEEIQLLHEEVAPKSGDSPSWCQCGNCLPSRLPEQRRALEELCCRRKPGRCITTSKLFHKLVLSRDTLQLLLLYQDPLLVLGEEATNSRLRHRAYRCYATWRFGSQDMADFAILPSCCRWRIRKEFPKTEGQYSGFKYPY

mP2X7 Y108F/A312V = mP2X7 Y108F/A312V (Mus musculus, UniProt Q9Z1M0, A312V/Y108F); test: Whole-cell patch clamp, mP2X7 mutant; assay type: cell-based; conditions: 1 μM
pdP2X7 F103W = test: Whole-cell patch clamp, pdP2X7 mutant; assay type: cell-based, giant panda; conditions: pd7F103W, 30 μM
pdP2X7 Y295A = test: Whole-cell patch clamp, pdP2X7 mutant; assay type: cell-based, giant panda; conditions: pd7Y295A, 30 μM
P2rx7+/+ mice = test: Murine full-thickness wound infection model; assay type: in vivo, mouse; conditions: 7.5 mg/ml, 50 μL s.c. twice daily, 7 days, vs control solvent
In short: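 WT C57BL/6J mice (8–10 weeks) were anesthetized, their backs shaved and iodine-disinfected, and a 6 mm punch wound made. 20 μL S. aureus (1×10^7 CFU/ml, saline-washed) was applied to the wound. After 24 h of infection, mice were randomized to test compound (7.5 mg/ml, 50 μL) or vehicle (20% sulfobutylether-β-cyclodextrin in saline), given s.c. around the wound twice daily for 7 days. Wound area was imaged daily and quantified. Data are mean ± SEM.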

pdP2X7 F95A = pdP2X7 F95A (Ailuropoda melanoleuca, UniProt G1M6C4, F96A); conditions: pd7 F95A, 10 μM
pdP2X7 P96G = pdP2X7 P96G (Ailuropoda melanoleuca, UniProt G1M6C4, P97G); conditions: pd7 P96G, 10 μM
pdP2X7 V312A = pdP2X7 V312A (Ailuropoda melanoleuca, UniProt G1M6C4, V313A); conditions: pd7 V312A, 10 μM
pdP2X7 E305F = pdP2X7 E305F (Ailuropoda melanoleuca, UniProt G1M6C4, E306F); test: cell-based
pdP2X7 E305F, sequence (G1M6C4 2-595 E306F): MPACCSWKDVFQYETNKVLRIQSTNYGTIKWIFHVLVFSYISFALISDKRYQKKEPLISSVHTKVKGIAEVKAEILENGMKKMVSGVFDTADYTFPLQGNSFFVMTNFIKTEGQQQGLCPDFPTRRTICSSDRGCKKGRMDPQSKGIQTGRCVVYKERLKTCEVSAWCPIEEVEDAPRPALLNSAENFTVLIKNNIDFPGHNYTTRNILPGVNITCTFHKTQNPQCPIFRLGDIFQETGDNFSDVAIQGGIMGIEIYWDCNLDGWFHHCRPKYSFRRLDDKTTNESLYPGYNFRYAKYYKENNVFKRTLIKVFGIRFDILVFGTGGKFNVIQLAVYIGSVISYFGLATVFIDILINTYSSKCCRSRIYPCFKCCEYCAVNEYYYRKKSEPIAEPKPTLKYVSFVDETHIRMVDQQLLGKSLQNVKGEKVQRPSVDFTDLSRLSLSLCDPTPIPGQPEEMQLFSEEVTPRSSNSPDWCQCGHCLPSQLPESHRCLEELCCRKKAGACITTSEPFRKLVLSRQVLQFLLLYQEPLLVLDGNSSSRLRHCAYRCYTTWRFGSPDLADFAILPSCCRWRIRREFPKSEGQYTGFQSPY

pdP2X7, sequence (G1M6C4 2-595): as the sequence (G1M6C4 2-595 E306F) above, with F305E counted along it
hP2X2, sequence (Q9UBL9 whole entry): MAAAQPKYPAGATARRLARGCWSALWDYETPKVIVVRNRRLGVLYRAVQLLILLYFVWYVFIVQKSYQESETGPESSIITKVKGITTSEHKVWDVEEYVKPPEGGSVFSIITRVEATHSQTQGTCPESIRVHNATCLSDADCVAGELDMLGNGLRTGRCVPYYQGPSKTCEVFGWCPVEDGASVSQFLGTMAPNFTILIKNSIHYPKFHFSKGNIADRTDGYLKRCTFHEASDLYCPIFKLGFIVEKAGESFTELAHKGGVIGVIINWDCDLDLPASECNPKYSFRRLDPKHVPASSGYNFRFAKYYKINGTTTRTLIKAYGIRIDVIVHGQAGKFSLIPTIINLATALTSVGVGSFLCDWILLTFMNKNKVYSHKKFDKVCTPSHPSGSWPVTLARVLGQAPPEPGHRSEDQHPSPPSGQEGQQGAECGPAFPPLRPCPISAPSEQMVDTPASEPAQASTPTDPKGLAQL
mP2X7 Y108F/A312V, sequence (Q9Z1M0 whole entry Y108F/A312V): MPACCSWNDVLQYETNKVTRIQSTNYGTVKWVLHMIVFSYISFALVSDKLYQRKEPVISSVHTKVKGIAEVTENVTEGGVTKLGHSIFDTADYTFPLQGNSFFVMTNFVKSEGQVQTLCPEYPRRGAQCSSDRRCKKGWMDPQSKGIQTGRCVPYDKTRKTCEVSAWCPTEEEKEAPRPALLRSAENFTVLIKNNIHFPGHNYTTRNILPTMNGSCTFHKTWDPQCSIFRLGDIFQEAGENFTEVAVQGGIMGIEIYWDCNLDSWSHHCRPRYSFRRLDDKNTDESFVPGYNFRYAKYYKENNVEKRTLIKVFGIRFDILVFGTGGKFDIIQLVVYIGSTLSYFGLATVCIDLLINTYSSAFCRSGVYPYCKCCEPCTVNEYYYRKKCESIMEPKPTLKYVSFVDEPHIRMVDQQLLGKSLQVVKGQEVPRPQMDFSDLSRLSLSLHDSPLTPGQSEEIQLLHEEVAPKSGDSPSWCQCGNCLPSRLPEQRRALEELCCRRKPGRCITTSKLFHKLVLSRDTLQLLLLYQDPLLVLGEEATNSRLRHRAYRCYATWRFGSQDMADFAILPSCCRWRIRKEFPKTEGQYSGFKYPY
hP2X4, sequence (Q99571 whole entry): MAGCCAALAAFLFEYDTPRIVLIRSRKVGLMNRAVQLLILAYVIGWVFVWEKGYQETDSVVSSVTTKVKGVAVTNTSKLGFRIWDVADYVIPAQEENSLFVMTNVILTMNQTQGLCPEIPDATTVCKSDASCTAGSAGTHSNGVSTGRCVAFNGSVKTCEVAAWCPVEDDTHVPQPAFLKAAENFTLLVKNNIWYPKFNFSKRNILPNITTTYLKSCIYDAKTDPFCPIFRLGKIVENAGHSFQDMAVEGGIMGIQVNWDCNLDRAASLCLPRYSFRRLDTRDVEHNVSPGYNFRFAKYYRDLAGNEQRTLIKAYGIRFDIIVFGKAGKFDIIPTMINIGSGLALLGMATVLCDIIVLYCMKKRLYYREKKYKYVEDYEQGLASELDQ
pdP2X7 V312A, sequence (G1M6C4 2-595 V313A): as the sequence (G1M6C4 2-595 E306F) above, with F305E, V312A counted along it
pdP2X7 P96G, sequence (G1M6C4 2-595 P97G): as the sequence (G1M6C4 2-595 E306F) above, with P96G, F305E counted along it
pdP2X7 F95A, sequence (G1M6C4 2-595 F96A): as the sequence (G1M6C4 2-595 E306F) above, with F95A, F305E counted along it

With `C=CC[C@@H]1c2ccc(OC)c(OC)c2CN2CCc3cc4c(cc3[C@H]12)OCO4` [PSFL1191, (13R,13aS)-13-allyl-9,10-dimethoxy-5,8,13,13a-tetrahydro-6H-1,3dioxolo[4,5-g]isoquinolino[3,2-a]isoquinoline] the IC50 (hP2X7) was 0.248 ± 0.017 µM, the “fold difference in affinity for hP2X7 between PSFL1191 and PSFL1190” value (hP2X7) was ~50 fold and > 50 fold and the IC50 (pdP2X7) was 0.754 ± 0.018 µM. For the same molecule, the “apparent affinity, times lower than that of JNJ-54175446” value (pdP2X7; pdP2X7) was 10-20 times, the inhibition at 30 µM (rP2X7) was 4.94 ± 1.43% and the inhibition at 30 µM (hP2X2) was 3.09 ± 7.46%. The inhibition at 30 µM (hP2X4) was -17.6 ± 9%, the IC50 (mP2X7 A312V) was 0.908 ± 0.026 µM and the “fold increase of inhibition compared to m7WT” value (mP2X7 A312V; mP2X7 A312V, 1 μM) was ~ 21 fold and 21 fold. For the same molecule, the “fold increase of inhibition compared to m7WT” value (mP2X7 Y108F/A312V) was ~26 fold, the inhibition rate (pdP2X7 F103W) was ≤ 50% and the inhibition rate (pdP2X7 Y295A) was ≤ 50%. For the same molecule, the “wound healing (wound area)” value (P2rx7+/+ mice) was “did not influence the wound healing rate”, the “inhibitory effect on ATP (1 mM)-induced activation (inhibition ratio)” value (shortened to “inhibitory effect on ATP … (inhibition ratio)”) (pdP2X7 F95A) was “did not” and the “inhibitory effect on ATP … (inhibition ratio)” value (pdP2X7 P96G) was “significantly attenuated”. For the same molecule, the “inhibitory effect on ATP … (inhibition ratio)” value (pdP2X7 V312A) was “significantly attenuated” and the IC50 (pdP2X7 E305F) was 1.57 ± 0.36 µM.
